Source: PubChem (several laboratories)
G6PDH CS: L. mesenteroides G6PDH inhibition counter-screen; inhibition, % at 5 µM; Purified L. mesenteroides G6PDH, diaphorase/resazurin coupled fluorescence, 45 min; AID 1020; hit rate 0.12% among 200,000; in the data active means inhibition above about 50%
Diaph inh CS: inhibits diaphorase or chemically oxidizes, flagging diaphorase assay artifacts. diaphorase resazurin-to-resorufin fluorescence, NADH, 16 min; bacterial (C. kluyveri) enzyme, not human. inhibition, % at 20 µM. hit rate 0.69% among 190,000. AID 1217;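 active means primary screen inhibition at 20 µM above a set limit, cut at about 50% in these data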;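 further: plate controls were DMSO with full reaction for no effect and wells lacking NADH for full effect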
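Test system: diaphorase enzyme from Clostridium kluyveri; amount: diaphorase at 0.14 U/mL in enzyme working solution; detection: fluorescence of resorufin formed from resazurin, Ex 544/Em 590 nm; times: reaction incubation of 16 min at room temperature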
p97 ATPase inh: blocks human p97 ATPase activity; P55072; recombinant p97 ATPase, Kinase-Glo ATP luminescence, 3 h; inhibition, % at 8 µM; hit rate 0.42% among 220,000; AID 1481; in the data active means inhibition above about 15%;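 further: 0% = DMSO vehicle and 100% = wells lacking enzyme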
SUMO HTRF inh: blocks human SUMOylation mediated by UBC9; HTRF SUMOylation assay, SAE1/SAE2 + UBC9, in vitro; inhibition, % at 35 µM; hit rate 0.36% among 290,000; P63279; in the data active means inhibition above about 50%, passing the limit was not always enough
Target sequence (P63279 whole entry, looked up): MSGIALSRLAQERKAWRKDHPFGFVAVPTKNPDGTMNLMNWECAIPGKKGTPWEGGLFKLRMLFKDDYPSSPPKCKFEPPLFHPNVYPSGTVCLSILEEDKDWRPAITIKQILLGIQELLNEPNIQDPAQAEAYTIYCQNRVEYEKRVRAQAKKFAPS
HKDC1 inhibitor: inhibitors of human hexokinase HKDC1 | recombinant HKDC1, G6PDH/diaphorase resazurin coupled fluorescence | inhibition, % at 20 µM | hit rate 0.16% among 340,000;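 active means inhibition above about 35% when tested at 20 µM, limit read from the data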;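 further: plate controls were DMSO wells with enzyme for no effect and DMSO wells lacking enzyme for full effect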
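test system = in-house recombinant HK5 (HKDC1) enzyme | amount = HKDC1 at 5 µg/mL | control set = DMSO-enzyme wells negative, buffer-substituted wells positive | compound = one dose of 20 µM, 1% DMSO | schedule = reaction time 90 min, room temperature, protected from light | technique = resorufin fluorescence at 613 nm | reagent = glucose with 1 mM ATP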
HKDC1 act conf2: HKDC1 (human) activation, single-dose confirmed | recombinant HKDC1, G6PDH/diaphorase resazurin fluorescence; active compounds read low | shares compounds with HKDC1 inhibitor | AID 504708 | hit rate 14% among 740 | inhibition, % at 20 µM;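 active means inhibition at or below a set negative limit, negative inhibition meaning the enzyme was activated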
* = called active by the depositor; / = no result shown. Hits are enriched below; roughly 0.95% of the tested compounds scored in any of these assays.

SMILES	G6PDH CS	Diaph inh CS	p97 ATPase inh	SUMO HTRF inh	HKDC1 inhibitor	HKDC1 act conf2
CCC(C)[C@H](NC(=O)[C@@H]1Cc2c([nH]c3ccccc23)C2c3ccccc3C(=O)N21)C(=O)NCC1CCCO1 (some centres undefined)	/	/	/	-9.3	-0.9	/
O=C(NCCc1ccccc1)C(c1cccs1)N(C(=O)CCl)c1ccc(Cl)cc1 (centres undefined)	-7.6	1.4	-5.0	-9.7	37.0*	23.0
CCc1ccc(S(=O)(=O)/N=C2\C=C(Nc3ccc(O)cc3)C(=O)c3ccccc32)cc1	/	/	/	-3.9	31.6	5.8
COC(=O)c1ccc(-n2c(C)cc(C(=O)CCl)c2C)cc1	1.9	-3.2	2.6	6.8	26.3	/
COc1cc(/C=C2\SC(c3ccc(C)cc3)=NC2=O)cc(OC)c1O	-67.3	66.3*	7.3	-14.0	47.5*	31.8
COc1ccc([C@H]2CC(=O)C=C(c3cccc(OC(F)(F)F)c3)C2)cc1	/	/	/	/	3.2	/
COc1ccc2c(c1)C(=NNC(=O)c1ccccn1)c1cc(OC)ccc1-2	-13.9	4.7	1.7	9.7	42.4*	-13.5
Cc1ccc(C(=O)ONc2ccc(N=NC(=O)c3ccccc3O)cc2)cc1	4.3	54.2*	1.4	-10.0	65.0*	-2.1
CNC(=O)c1c(NC(=O)C2=COCCO2)sc(C)c1C	/	/	/	/	-10.9	/
Cc1cccc(C(=O)NCCC(=O)Nc2ccc(C#N)cc2)c1	/	/	/	-19.4	-6.4	/
Cc1ccc(NC(=O)c2sc3nc4c(c(-c5ccco5)c3c2N)CCC4)cc1	6.2	46.2	4.5	20.9	1.3	/
CCOC(=O)c1ccc(N=C2C(=S)N(c3ccc(C(=O)OCC)cc3)C(=N)N2/N=C/c2ccccc2)cc1	2.3	-0.7	-3.0	-3.8	-136.4	-33.8
CCc1ccc(S(=O)(=O)/N=C2/C=C(Sc3ncn[nH]3)C(=O)c3ccccc32)cc1	51.6*	48.4	12.4	92.1*	71.3*	73.0
CCOC(=O)c1c(C)[nH]c(C(=O)COC(=O)CCS(=O)(=O)c2ccc(C)cc2)c1C	3.1	16.3	1.6	-14.8	-5.6	/
O=c1[nH]c(=S)[nH]cc1Oc1ccccc1	/	/	/	/	-1.4	/
O=C(CCCCC(=O)Sc1ccccc1)Sc1ccccc1	/	/	/	/	38.7*	-4.4
COC(=O)c1cc(S(=O)(=O)NCc2cccs2)c[nH]1	/	/	/	12.4	-4.1	/
Fc1ccc(N2C(=S)SC(=Nc3ccccc3)C2=Nc2ccccc2)cc1	/	/	/	/	-49.6	-31.9
Nc1ccc(-n2nc3ccccc3n2)cc1	/	/	/	/	-4.0	/
O=C(CCNC(=O)c1ccc([N+](=O)[O-])cc1)NCCC1=CCCCC1	/	/	/	/	35.0*	-26.0
CC(=O)NC1C(=O)N(CCN2CCOCC2)c2ccc(Cl)cc21 (centres undefined)	/	/	/	/	82.4*	60.6
CCN(C[C@H]1N[C@@](CC)(C(=O)OC)[C@H]2C(=O)N(Cc3ccccc3)C(=O)[C@@H]12)C(=O)c1ccc(C(C)(C)C)cc1	/	/	/	/	-1.1	/
COc1ccc(N=C2C(=S)N(c3ccc(OC)cc3)C(=NS(=O)(=O)c3ccccc3)N2c2ccccc2)cc1	/	/	/	/	-68.5	-5.5
Cc1cccc(C(=O)N2CCCC(Nc3ccc(C)c(C)c3)C2)n1 (centres undefined)	/	/	/	3.7	3.2	/
COC(=O)c1ccccc1NC(=S)NC(=O)c1ccc(C)cc1	-7.9	23.6	5.8	14.5	7.2	/
SMILES	G6PDH CS	Diaph inh CS	p97 ATPase inh	SUMO HTRF inh	HKDC1 inhibitor	HKDC1 act conf2
CC(=O)NC1C(=O)N(CCN2CCOCC2)c2ccc(C)cc21 (centres undefined)	/	/	/	81.4*	85.7*	69.7
Nc1cccc2c1C(=O)N(CCOc1ccc(F)cc1)C2=O	/	/	/	23.0	-4.8	/
COc1cccc(C(O)C2OC(=O)c3ccccc32)c1OC (centres undefined)	/	/	/	/	-5.1	/
CC(C)Nc1nnc(SCC(=O)Nc2ccc3c(c2)C(=O)c2ccccc2C3=O)s1	5.2	52.5*	3.9	19.8	43.1*	53.5
O=S(=O)(c1cc(F)ccc1F)N1CCN(c2ncccn2)CC1	/	/	/	5.6	1.5	/
CCCCNC(=O)c1sc(=S)n2c1[nH]c(=O)c1ccc(C(=O)NCCc3ccc(OC)c(OC)c3)cc12	/	/	/	-12.8	47.9*	49.8
Cc1cc(C)c(S(=O)(=O)/N=C2\C=C(Nc3ccc(C(=O)O)cc3)C(=O)c3ccccc32)c(C)c1	/	/	/	47.3	40.7*	39.5
